This is an account of results in ChEMBL document CHEMBL3112572, “Substituted 4-phenyl-2-aminoimidazoles and 4-phenyl-4,5-dihydro-2-aminoimidazoles as voltage-gated sodium channel modulators” (Eur J Med Chem, 2014).

Each structure is given as a SMILES string. Where only a bound is given, the exact number is not on record here.

The term IC50 denotes the point on the concentration scale where inhibition reaches its midpoint.

For experiment [1], the target named is T1, Sodium channel protein type 9 subunit alpha (Homo sapiens, UniProt Q15858). In words: Modulation of human Nav1.7 in closed state assessed as inhibition of inward current after 4 mins by whole-cell electrophysiology. The method, boiled down: (§1)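 Automated whole-cell patch clamp (QPatch HT) on trypsin-EDTA-dissociated cells held in serum-free medium. Closed-state test pulse depolarizes from -100 mV. 0.1% DMSO vehicle for 4 min is followed by four cumulative bolus concentrations (0.3–10 µM, 0.1% DMSO final), each incubated 4 min. Peak inward current from the last three sweeps is compared with vehicle, and IC50 comes from a 4-parameter logistic fit constrained 0–100%, n≥3.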
T1 sequence (Q15858 whole entry): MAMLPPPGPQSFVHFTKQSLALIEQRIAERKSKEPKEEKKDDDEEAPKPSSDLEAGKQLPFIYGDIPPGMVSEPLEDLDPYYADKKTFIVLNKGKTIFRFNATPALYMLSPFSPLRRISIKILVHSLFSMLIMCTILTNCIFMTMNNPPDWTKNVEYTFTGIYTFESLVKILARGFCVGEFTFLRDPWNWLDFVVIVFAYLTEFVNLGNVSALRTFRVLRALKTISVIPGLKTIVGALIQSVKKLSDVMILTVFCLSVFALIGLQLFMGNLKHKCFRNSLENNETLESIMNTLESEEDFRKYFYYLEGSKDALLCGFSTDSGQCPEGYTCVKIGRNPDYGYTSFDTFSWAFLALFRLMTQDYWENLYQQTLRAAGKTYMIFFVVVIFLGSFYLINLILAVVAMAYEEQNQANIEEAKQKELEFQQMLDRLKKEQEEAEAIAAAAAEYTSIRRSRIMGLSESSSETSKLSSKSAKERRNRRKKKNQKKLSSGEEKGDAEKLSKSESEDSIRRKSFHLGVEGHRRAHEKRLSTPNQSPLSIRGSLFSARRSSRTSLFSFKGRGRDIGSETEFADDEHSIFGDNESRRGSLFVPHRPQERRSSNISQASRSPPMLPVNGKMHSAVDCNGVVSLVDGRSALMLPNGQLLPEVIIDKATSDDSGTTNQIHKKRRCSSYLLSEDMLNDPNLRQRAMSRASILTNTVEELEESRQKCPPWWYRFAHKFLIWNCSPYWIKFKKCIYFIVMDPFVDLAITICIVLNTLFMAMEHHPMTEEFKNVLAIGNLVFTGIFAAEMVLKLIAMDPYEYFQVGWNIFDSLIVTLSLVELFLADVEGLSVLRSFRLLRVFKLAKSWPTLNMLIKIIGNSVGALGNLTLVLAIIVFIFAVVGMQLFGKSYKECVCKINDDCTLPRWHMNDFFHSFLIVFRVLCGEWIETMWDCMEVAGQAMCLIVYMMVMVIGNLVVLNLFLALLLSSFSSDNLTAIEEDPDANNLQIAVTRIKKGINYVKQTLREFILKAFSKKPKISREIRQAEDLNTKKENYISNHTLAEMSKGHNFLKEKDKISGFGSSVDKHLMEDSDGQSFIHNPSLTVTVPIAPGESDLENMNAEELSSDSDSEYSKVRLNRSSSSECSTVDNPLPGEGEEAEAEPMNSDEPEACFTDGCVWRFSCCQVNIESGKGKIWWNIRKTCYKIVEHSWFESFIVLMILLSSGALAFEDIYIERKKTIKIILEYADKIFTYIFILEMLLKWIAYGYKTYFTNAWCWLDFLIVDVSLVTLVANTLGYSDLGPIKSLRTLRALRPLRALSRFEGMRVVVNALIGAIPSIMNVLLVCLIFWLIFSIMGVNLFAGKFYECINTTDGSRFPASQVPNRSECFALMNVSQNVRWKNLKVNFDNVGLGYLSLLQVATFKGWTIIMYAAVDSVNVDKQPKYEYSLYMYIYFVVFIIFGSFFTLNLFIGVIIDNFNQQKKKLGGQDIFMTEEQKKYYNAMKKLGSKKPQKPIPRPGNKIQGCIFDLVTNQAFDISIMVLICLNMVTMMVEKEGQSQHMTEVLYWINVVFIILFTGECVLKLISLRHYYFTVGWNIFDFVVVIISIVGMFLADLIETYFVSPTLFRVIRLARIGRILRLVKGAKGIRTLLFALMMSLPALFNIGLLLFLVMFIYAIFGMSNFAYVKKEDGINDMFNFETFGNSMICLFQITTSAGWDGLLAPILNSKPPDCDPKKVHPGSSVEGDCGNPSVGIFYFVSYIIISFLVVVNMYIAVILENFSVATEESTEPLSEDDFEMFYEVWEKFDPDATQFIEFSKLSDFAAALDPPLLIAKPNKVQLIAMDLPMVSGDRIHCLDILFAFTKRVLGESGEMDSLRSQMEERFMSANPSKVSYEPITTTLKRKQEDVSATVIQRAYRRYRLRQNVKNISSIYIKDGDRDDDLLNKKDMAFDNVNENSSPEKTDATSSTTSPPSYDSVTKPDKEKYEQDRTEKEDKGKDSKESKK

In experiment [2] the target is T2, Sodium channel protein type 4 subunit alpha (Homo sapiens, UniProt P35499). In words: Modulation of human Nav1.4 in closed state assessed as inhibition of inward current after 4 mins by whole-cell electrophysiology. The method, boiled down:
as §1

The target in experiment [3] is T1, Sodium channel protein type 9 subunit alpha. In words: Modulation of human Nav1.7 in open-inactivated state assessed as inhibition of inward current after 4 mins by whole-cell electrophysiology. The method, boiled down: (§2)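 Cells dissociated with trypsin-EDTA are kept in serum-free medium and recorded by QPatch HT whole-cell clamp with a high-frequency, pathophysiological protocol. The open-inactivated test pulse depolarizes from about -70 mV. After 4 min of vehicle (0.1% DMSO), 0.3–10 µM is added cumulatively, 4 min per level. Percent inhibition of peak inward current uses the mean of the last three sweeps against vehicle. IC50 is fitted by a constrained 4-parameter logistic, mean ± SD of ≥3 experiments.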

Experiment [4] addresses T3, Sodium channel protein type 3 subunit alpha (Homo sapiens, UniProt Q9NY46). In words: Modulation of human Nav1.3 in closed state assessed as inhibition of inward current after 4 mins by whole-cell electrophysiology. The method, boiled down:
as §1

The target in experiment [5] is T2, Sodium channel protein type 4 subunit alpha. In words: Modulation of human Nav1.4 in open-inactivated state assessed as inhibition of inward current after 4 mins by whole-cell electrophysiology. The method, boiled down:
as §2

Experiment [6] addresses T3, Sodium channel protein type 3 subunit alpha. The experiment in a line: Modulation of human Nav1.3 in open-inactivated state assessed as inhibition of inward current after 4 mins by whole-cell electrophysiology.

T2 sequence (P35499 whole entry): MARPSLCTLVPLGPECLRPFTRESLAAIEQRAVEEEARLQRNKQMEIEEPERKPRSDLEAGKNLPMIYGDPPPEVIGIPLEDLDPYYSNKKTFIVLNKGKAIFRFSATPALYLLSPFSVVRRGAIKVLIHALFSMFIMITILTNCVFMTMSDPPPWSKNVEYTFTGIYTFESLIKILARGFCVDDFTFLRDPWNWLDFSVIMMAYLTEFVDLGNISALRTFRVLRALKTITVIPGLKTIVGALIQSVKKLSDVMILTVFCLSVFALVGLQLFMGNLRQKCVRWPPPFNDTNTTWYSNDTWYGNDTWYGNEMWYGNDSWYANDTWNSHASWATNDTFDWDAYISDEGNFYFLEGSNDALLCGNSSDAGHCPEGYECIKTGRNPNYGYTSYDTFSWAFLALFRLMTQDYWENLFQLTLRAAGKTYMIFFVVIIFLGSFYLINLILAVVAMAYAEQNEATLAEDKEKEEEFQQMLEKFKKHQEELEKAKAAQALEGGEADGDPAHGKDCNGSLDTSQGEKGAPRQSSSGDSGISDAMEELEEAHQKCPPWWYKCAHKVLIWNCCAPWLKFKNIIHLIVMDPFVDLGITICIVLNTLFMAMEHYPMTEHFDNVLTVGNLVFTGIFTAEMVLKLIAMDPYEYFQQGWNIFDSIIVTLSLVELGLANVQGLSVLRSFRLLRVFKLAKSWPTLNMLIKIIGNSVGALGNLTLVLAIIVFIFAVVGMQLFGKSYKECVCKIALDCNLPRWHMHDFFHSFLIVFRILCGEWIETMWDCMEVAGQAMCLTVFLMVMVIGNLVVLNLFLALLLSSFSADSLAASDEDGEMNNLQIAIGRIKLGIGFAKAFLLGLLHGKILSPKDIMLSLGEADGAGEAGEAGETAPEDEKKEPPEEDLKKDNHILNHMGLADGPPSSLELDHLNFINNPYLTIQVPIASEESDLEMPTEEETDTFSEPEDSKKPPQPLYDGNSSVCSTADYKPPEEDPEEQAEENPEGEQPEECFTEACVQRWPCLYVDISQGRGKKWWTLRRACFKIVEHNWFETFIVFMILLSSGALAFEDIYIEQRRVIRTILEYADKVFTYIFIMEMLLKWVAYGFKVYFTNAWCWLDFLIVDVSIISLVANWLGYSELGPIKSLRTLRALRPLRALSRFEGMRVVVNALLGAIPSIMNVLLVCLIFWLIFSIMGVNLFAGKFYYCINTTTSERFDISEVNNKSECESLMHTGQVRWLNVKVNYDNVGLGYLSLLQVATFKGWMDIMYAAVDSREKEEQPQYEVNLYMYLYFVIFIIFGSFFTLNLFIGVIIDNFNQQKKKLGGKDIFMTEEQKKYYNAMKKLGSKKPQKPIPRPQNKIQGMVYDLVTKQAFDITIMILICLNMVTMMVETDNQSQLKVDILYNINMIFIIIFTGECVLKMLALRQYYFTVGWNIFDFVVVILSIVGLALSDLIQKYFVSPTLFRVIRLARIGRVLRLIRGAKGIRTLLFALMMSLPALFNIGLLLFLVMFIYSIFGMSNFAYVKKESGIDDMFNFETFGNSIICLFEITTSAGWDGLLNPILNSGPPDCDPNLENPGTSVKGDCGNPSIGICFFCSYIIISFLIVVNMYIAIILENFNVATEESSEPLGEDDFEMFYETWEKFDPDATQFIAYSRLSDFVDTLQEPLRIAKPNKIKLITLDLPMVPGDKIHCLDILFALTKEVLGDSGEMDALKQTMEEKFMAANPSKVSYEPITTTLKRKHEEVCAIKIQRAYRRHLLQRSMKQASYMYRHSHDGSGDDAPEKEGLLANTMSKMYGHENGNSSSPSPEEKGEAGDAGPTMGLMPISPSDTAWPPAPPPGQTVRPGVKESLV

In the case of `CNc1nc(-c2cccc(NC(=O)c3cc4ccccc4[nH]3)c2)c[nH]1`, the IC50 in experiment [1], in experiment [2], in experiment [3], in experiment [4], in experiment [5] and in experiment [6] was over 30 µM throughout.

Regarding `CNc1nc(-c2cccc(NC(=O)c3cc4ccccc4[nH]3)c2)cn1C(=O)OC(C)(C)C`, the IC50 in experiment [1], in experiment [2], in experiment [3], in experiment [4], in experiment [5] and in experiment [6] was over 30 µM in each case.

As for `CC(C)(C)OC(=O)n1cc(-c2ccc(NC(=O)c3ccc[nH]3)cc2)nc1N`, the IC50 in experiment [1], in experiment [2], in experiment [3], in experiment [4], in experiment [5] and in experiment [6] was over 30 µM in each case.

In the case of `Nc1nc(-c2cccc(NC(=O)c3ccc[nH]3)c2)c[nH]1`, the IC50 in experiment [1], in experiment [2], in experiment [3], in experiment [4], in experiment [5] and in experiment [6] was over 30 µM each time.

With `Nc1nc(-c2ccc(NC(=O)c3ccc[nH]3)cc2)c[nH]1`, the half-inhibitory concentration (IC50) was over 30 µM in experiment [1]; over 30 µM in experiment [2]; 27 µM in experiment [3]; over 30 µM in experiment [4]; over 30 µM in experiment [5]; over 30 µM in experiment [6].

Consider `CC(C)(C)OC(=O)n1cc(-c2cccc(NC(=O)c3cc[nH]c3)c2)nc1N`, for which the IC50 was over 30 µM in experiment [1]; over 30 µM in experiment [2]; over 30 µM in experiment [3]; over 30 µM in experiment [4]; over 30 µM in experiment [5]; 23 µM in experiment [6].

For the compound `Nc1nc(-c2cccc(NC(=O)c3cc[nH]c3)c2)c[nH]1`, the IC50 in experiment [1] is over 30 µM; in experiment [2], over 30 µM; in experiment [3], over 30 µM; in experiment [4], over 30 µM; in experiment [5], 15 µM; in experiment [6], 12 µM.

As to `CC(C)(C)OC(=O)n1cc(-c2ccc(NC(=O)c3ccco3)cc2)nc1N`, the IC50 in experiment [1] was over 30 µM; in experiment [2], over 30 µM; in experiment [3], 22 µM; in experiment [4] it was over 30 µM; in experiment [5], over 30 µM; in experiment [6], 27 µM.

Regarding `CC(C)(C)OC(=O)n1cc(-c2cccc(NC(=O)c3cc4ccccc4[nH]3)c2)nc1N`, the half-inhibitory concentration (IC50) in experiment [1] was over 30 µM; in experiment [2], over 30 µM; in experiment [3], over 30 µM; in experiment [4], over 30 µM; in experiment [5] it was over 30 µM; in experiment [6], 26 µM.

For `CC(C)(C)OC(=O)n1cc(-c2ccc(NC(=O)c3cc4ccccc4[nH]3)cc2)nc1N`, the IC50 in experiment [1] is over 30 µM; in experiment [2], over 30 µM; in experiment [3] it was over 30 µM; in experiment [4] it was over 30 µM; in experiment [5] it was 28 µM; in experiment [6], 22 µM.

In the case of `Nc1nc(-c2cccc(NC(=O)c3cc4ccccc4[nH]3)c2)c[nH]1`, the IC50 in experiment [1], in experiment [2], in experiment [3], in experiment [4], in experiment [5] and in experiment [6] was over 30 µM throughout.

In the case of `Nc1nc(-c2ccc(NC(=O)c3cc4ccccc4[nH]3)cc2)c[nH]1`, the IC50 in experiment [1], in experiment [2], in experiment [3], in experiment [4], in experiment [5] and in experiment [6] was over 30 µM in each case.

`CC(C)(C)OC(=O)n1cc(-c2cccc(NC(=O)c3c[nH]c4ccccc34)c2)nc1N`: the IC50 in experiment [1] was over 30 µM; in experiment [2], over 30 µM; in experiment [3], over 30 µM; in experiment [4], over 30 µM; in experiment [5], 26 µM; in experiment [6], 27 µM.

As for `Nc1nc(-c2cccc(NC(=O)c3c[nH]c4ccccc34)c2)c[nH]1`, the IC50 in experiment [1] was over 30 µM; in experiment [2] it was over 30 µM; in experiment [3], 26 µM; in experiment [4] it was over 30 µM; in experiment [5], 14 µM; in experiment [6], 12 µM.

On to `CC(C)(C)OC(=O)n1cc(-c2cccc(NC(=O)[C@H]3CCCN3)c2)nc1N`, for which the IC50 is over 30 µM in experiment [1]; over 30 µM in experiment [2]; 29 µM in experiment [3]; over 30 µM in experiment [4]; over 30 µM in experiment [5]; over 30 µM in experiment [6].

Turning to `CC(C)(C)OC(=O)n1cc(-c2ccc(NC(=O)[C@H]3CCCN3)cc2)nc1N`, the IC50 in experiment [1], in experiment [2], in experiment [3], in experiment [4], in experiment [5] and in experiment [6] was over 30 µM each time.

Turning to `CC(C)(C)OC(=O)n1cc(-c2ccc(NC(=O)[C@@H]3CCCN3)cc2)nc1N`, the concentration for half-maximal inhibition (IC50) was over 30 µM in experiment [1]; over 30 µM in experiment [2]; 19 µM in experiment [3]; over 30 µM in experiment [4]; over 30 µM in experiment [5]; 25 µM in experiment [6].

Turning to `Nc1nc(-c2ccc(NC(=O)[C@@H]3CCCN3)cc2)c[nH]1`, the IC50 is over 30 µM in experiment [1]; over 30 µM in experiment [2]; over 30 µM in experiment [3]; over 30 µM in experiment [4]; over 30 µM in experiment [5]; 13 µM in experiment [6].

As for `CNc1nc(-c2cccc(NC(=O)c3ccco3)c2)cn1C(=O)OC(C)(C)C`, the IC50 is over 30 µM in experiment [1]; over 30 µM in experiment [2]; 26 µM in experiment [3]; over 30 µM in experiment [4]; over 30 µM in experiment [5]; over 30 µM in experiment [6].

In the case of `Nc1nc(-c2cccc(NC(=O)c3ccc[nH]3)c2)cn1C(=O)c1ccc[nH]1`, the IC50 was over 30 µM in experiment [1]; over 30 µM in experiment [2]; 19 µM in experiment [3]; over 30 µM in experiment [4]; over 30 µM in experiment [5]; 25 µM in experiment [6].

For `CC(C)(C)OC(=O)n1cc(-c2cccc(NC(=O)c3ccc[nH]3)c2)nc1N`, the concentration for half-maximal inhibition (IC50) was over 30 µM in experiment [1]; over 30 µM in experiment [2]; over 30 µM in experiment [3]; over 30 µM in experiment [4]; 25 µM in experiment [5]; 25 µM in experiment [6].

As to `CCN(CC)CC(=O)Nc1c(C)cccc1C` [LIDOCAINE], the IC50 in experiment [5] is 2 µM; in experiment [6] it was 10.5 µM.
